ATG4B inh: inhibitors of human ATG4B cysteine protease | Q9Y4P1 | ATG4B cleavage of LC3-PLA2, NBD-HPC fluorescence, 1 h | inhibition, % at 8.33 µM | actives 0.51% (n = 340,000) | AID 504462; in the data active = inhibition above about 40%
Target sequence (Q9Y4P1 whole entry, looked up): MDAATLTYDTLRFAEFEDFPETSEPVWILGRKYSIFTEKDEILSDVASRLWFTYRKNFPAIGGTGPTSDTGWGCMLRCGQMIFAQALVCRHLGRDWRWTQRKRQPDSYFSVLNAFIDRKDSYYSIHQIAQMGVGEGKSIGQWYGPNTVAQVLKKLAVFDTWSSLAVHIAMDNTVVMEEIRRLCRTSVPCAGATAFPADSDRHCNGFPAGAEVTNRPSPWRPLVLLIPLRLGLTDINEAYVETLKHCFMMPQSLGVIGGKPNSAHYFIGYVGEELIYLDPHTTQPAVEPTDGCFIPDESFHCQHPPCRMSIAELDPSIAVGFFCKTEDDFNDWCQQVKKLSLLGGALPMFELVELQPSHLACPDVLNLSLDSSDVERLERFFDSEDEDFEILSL
SENP1 inh: blocks the human SENP1 SUMO protease catalytic domain | Q9P0U3 | recombinant SENP1 catalytic domain, CyPet-SUMO1-YPet FRET cleavage | inhibition, % at 10 µM | actives 0.21% (n = 360,000);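 active = inhibition at least 30% at 10 µM, raw YFP signal under a set limit, fluorescence ratio 0.5 to 1.5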;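 note: 0% = enzyme with DMSO and 100% = no enzyme wells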
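Assay system – human recombinant His6-tagged SENP1 catalytic domain enzyme · Input – SENP1 enzyme, 20 pM final · Buffer or medium – Tris pH 8 buffer plus EDTA, NaCl, BME, BSA, NP40, catalase · Schedule – 50 min reaction at room temperature · Technique – FRET read of cyan and yellow fluorescence · Control set – no-enzyme wells low, DMSO-plus-enzyme wells high control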
NadD block: NadD (S. aureus) enzyme inhibition | inhibition, % at 20 µM | purified NadD enzyme, colorimetric absorbance read-out | AID 602399 | actives 0.78% (n = 360,000); in the data active = inhibition above about 26%
GRIN3A LBD mod: modulators (binders) of human NR3A ligand-binding domain | Tm shift relative to glycine control, % at 25 µM | NR3A LBD differential scanning fluorimetry, Tm shift; 0% = protein alone, 100% = glycine-bound protein | actives 2.5% (n = 340,000) | AID 1259313;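 active = melting temperature shift of at least 10% of the positive control shift, at one fixed dose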
UCH37 inh: human UCH37 deubiquitinating enzyme inhibition. purified proteasome/UCH37, Ub-AMC cleavage fluorescence. inhibition, % (test concentration not listed). actives 0.33% (n = 330,000). AID 588478;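 active = mean inhibition over replicate wells above about 20%, limit read from the data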;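 note: 0% = compound-free wells with enzyme and 100% = wells lacking proteasome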
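Schedule: 30 min plus 25 min, room temperature / Material: human UCH37 within purified proteasomes / Technique: AMC fluorescence intensity at 355/460 nm / Buffer or medium: pH 7.4 Tris-HCl (50 mM) with ovalbumin, ATP-MgCl2, DTT / Controls: wells without proteasome as full block, compound-free enzyme plus substrate as uninhibited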
The depositor's hits bear a star; / = not tested or not shown. Shown are actives, neighbours in structure and some others; about 3.6% of the full set was active somewhere.

SMILES | ATG4B inh | SENP1 inh | NadD block | GRIN3A LBD mod | UCH37 inh
CC(=NNS(=O)(=O)c1ccc(C)cc1)c1ccc(C)s1 | / | / | / | / | -0.1
O=C1OC2(c3ccccc31)c1ccccc1-c1ccccc12 | -15.0 | 0.7 | -4.7 | -0.2 | 1.3
COc1cc(/C=N/NC(=S)NCc2ccco2)cc(OC)c1OC | 4.8 | -0.4 | -3.4 | 57.9* | /
CC(C)(C)CC(C)(C)c1ccc(O)c(CN2CCN(CCC#N)CC2)c1 | -9.5 | 1.7 | -9.1 | 0.0 | 4.0
COC(=O)NN=C/C=C/c1ccc2c(c1)OCO2 | / | / | / | / | 0.8
C=CCON=CC1C(=O)CC(C)(C)CC1=O | / | / | / | / | 2.2
Nc1c(NCCN2CCOCC2)c2ccccc2oc1=O | -4.9 | -0.7 | 0.2 | -0.7 | -3.2
Cc1cc2cc3c(cc2nc1SCC(=O)N1c2ccccc2CC1C)OCO3 (stereo not given) | -1.3 | 1.2 | 16.2 | 4.2 | -1.1
Cc1ccc2nc(-c3cccc(Br)c3)cc(C(=O)NC3CC3)c2c1 | -4.2 | -1.0 | 4.4 | 13.2* | -1.6
CC1(C)CC(=NNC(=O)c2n[nH]c3c2CCC3)CC(C)(C)N1 | 0.2 | -1.4 | 1.1 | 0.9 | 31.3*
COc1ccc(OC)c(/C=N\NC(=O)c2cc3c(ccc4ccccc43)o2)c1 | 1.2 | -107.3 | 22.6 | 22.5* | /
Cn1c(=O)c(C#N)c(-c2ccc(F)cc2)c2cc(C(=O)c3cc(Cl)cc(Cl)c3O)cnc21 | 3.0 | 1.6 | 24.3* | 11.9* | 7.7
Cc1cc(SCC(=O)NC2CC2)nc2ccccc12 | -2.2 | -1.1 | 1.5 | -1.0 | 3.2
CC(C)NC(=O)c1ccc(COc2ccc(C(C)(C)C)cc2)o1 | 3.0 | 3.0 | -2.9 | 16.1* | 2.3
CC(C)(C)c1ccc(C(=O)NCC(=O)OCC(=O)Nc2nc(-c3ccc(F)cc3)cs2)cc1 | -1.8 | -0.1 | 12.8 | 10.2* | -0.2
COc1cc(/C=C2/SC(=Nc3ccc(O)cc3)NC2=O)ccc1O | -3.9 | 52.4 | -6.8 | 27.0* | 7.6
Cc1csc(N/N=C/c2ccc([N+](=O)[O-])cc2)n1 | -1.4 | 21.1 | 2.7 | -1.2 | /
Cc1ccc(NC(=O)CS(=O)CC(=O)Nc2ccc3c(c2)OCO3)cc1Cl (stereo not given) | -8.4 | -2.9 | -5.5 | 30.5* | 2.3
Cn1ccnc1COc1ccc(C=NO)cc1 | / | / | / | / | 2.5
COc1cccc(/C=C2/SC(=S)N(CC(=O)NNC(=O)c3ccccc3O)C2=O)c1 | -2.5 | -2.8 | 7.3 | 15.5* | 5.1
O=C(c1cccc(C(F)(F)F)c1)C1CCCN(C(=O)CN2CCOC2=O)C1 (stereo not given) | -5.3 | 0.7 | -7.4 | 11.1* | 1.3
COc1cc2c(cc1OC)C1CC(=NO)C(CC(C)C)CN1CC2 (stereo not given) | / | / | / | / | 0.5
O=C(NN=Cc1ccc([N+](=O)[O-])cc1)c1cc2ccccc2o1 | / | / | / | / | 6.3
Cc1c(C=Nn2cnnc2)c2ccccc2n1CCOc1ccc(Cl)cc1 | / | / | / | / | 1.3
Cc1ccc2scc(CN3CCCC3)c2c1 | -8.6 | 0.5 | -7.8 | -0.3 | 1.1
SMILES | ATG4B inh | SENP1 inh | NadD block | GRIN3A LBD mod | UCH37 inh
C=CCn1c(O)c(/C=C2\C=NN=C2c2ccccc2)sc1=S | -10.1 | -5.5 | -7.7 | 12.0* | 6.7
COc1ccc(C=NNc2cc(C)nc3c(C)cccc23)cc1 | / | / | / | / | -33.7
CCC(Sc1nc(N)cc(=O)[nH]1)C(=O)NC(C(=O)OC)c1ccccc1 (stereo not given) | -11.0 | / | / | 1.5 | 32.3*
Nc1nc(N)c(Br)c(Nc2ccc(Cl)c(Cl)c2)n1 | -2.1 | -8.0 | 2.3 | 0.8 | 4.0
Cc1ccccc1OCC(=O)NN=Cc1ccc2c(c1)OCCO2 | / | / | / | / | 6.5
CC(=NNC(=O)c1ccco1)c1ccc(NC(=O)c2ccc(F)cc2)cc1 | / | / | / | / | 3.8
CCC(C)[C@H](NS(=O)(=O)c1ccc(C)cc1)C(=O)N1CCC(C(=O)N[C@@H](Cc2ccccc2)C(=O)O)CC1 (stereo not given in full) | -1.1 | -23.2 | -1.3 | 13.4* | 0.4
COc1ccccc1-n1c(SCC(=O)N2CCOCC2)nc2ccccc2c1=O | 4.5 | 0.7 | -11.2 | 1.2 | -0.3
COc1cccc(S(=O)(=O)NCc2ccc(C(=O)Nc3ccc(C)cc3)cc2)c1 | 0.5 | 2.4 | -6.8 | 16.8* | 1.9
COc1cc(S(=O)(=O)Nc2ccc(C)cc2)ccc1N=Cc1c(C)[nH]n(-c2ccccc2)c1=O | -14.2 | 7.1 | 21.2 | 26.1* | -0.8

Bioassay records from PubChem BioAssay.
